The target in test [1] is T1, Flavin-dependent thymidylate synthase (Mycobacterium tuberculosis) (UniProt P9WG57).
T1 sequence (whole entry): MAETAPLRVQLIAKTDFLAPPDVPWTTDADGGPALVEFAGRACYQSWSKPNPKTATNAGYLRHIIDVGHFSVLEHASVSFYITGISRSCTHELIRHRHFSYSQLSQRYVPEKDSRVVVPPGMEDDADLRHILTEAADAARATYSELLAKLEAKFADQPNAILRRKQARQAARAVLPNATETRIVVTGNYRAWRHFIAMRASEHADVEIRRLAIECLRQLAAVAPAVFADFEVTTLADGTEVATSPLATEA
Nature of the test: Inhibition of Mycobacterium tuberculosis ThyX-mediated dTMP synthesis using [5-3H]dUMP as substrate at 50 uM after 10 mins by liquid scintillation counting. Put shortly:
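Compounds tested at a single 50 μM dose on purified M. tuberculosis ThyX with 20 μM mTHF, 10 μM FAD, 500 μM NADPH. [5-3H]dUMP (13 Ci/mmol, stock 2 μM) added to start, 10 min at room temperature, TCA/dUMP stop, charcoal cleanup, tritiated water counted by scintillation; percent inhibition relative to control.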

Test [2] addresses T2, Flavin-dependent thymidylate synthase (Mycobacterium tuberculosis, UniProt P9WG57).
T2 sequence (P9WG57 whole entry): T1 sequence (whole entry)
Nature of the test: Inhibition of Mycobacterium tuberculosis ThyX-mediated dTMP synthesis using [5-3H]dUMP as substrate after 10 mins by liquid scintillation counting. Put shortly: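 Purified M. tuberculosis ThyX with 20 μM mTHF, 10 μM FAD and 500 μM NADPH; reaction started with [5-3H]dUMP (13 Ci/mmol, stock 2 μM), run 10 min at room temperature, stopped with TCA/dUMP. Unreacted substrate removed with activated charcoal (15 min on ice, then centrifugation); tritiated water in supernatant counted. IC50 from dose-response curves of percent activity versus control.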

Test [3] concerns the target T3, Thymidylate synthase ThyA (Mycobacterium tuberculosis, UniProt P9WFR9).
T3 sequence (P9WFR9 whole entry): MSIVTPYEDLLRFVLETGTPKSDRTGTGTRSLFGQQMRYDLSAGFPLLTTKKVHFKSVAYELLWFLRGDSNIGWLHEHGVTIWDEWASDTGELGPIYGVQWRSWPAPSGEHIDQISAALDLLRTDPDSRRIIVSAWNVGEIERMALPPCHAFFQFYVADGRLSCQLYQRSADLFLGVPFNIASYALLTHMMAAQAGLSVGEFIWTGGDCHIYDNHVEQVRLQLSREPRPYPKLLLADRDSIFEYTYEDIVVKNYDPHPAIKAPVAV
Nature of the test: Inhibition of Mycobacterium tuberculosis His-tagged ThyA-mediated dTMP synthesis expressed in BL21 (DE3) Escherichia coli RbCl cells after 30 mins by photometric assay.

Where only a bound is given, the exact number is not on record here.

A word on the inhibition: it is the change of the read-out against control, counted positive when it falls. A lower inhibition goes with little suppression. What is called IC50 is the midpoint of a concentration-inhibition curve. Lower therefore signals greater potency. Consider `CCCCCCNC(=O)NCC#Cc1cn([C@H]2C[C@H](O)[C@@H](COP(=O)(O)O)O2)c(=O)[nH]c1=O`, for which the inhibition in test [1] is 90.9%. Moreover, the IC50 in test [2] was 4.84 µM; in test [3], > 50 µM.
In turn, `CCCCNC(=O)CCCCC#Cc1cn([C@@H]2O[C@H](COP(=O)(O)O)[C@@H](O)[C@@H]2O)c(=O)[nH]c1=O` returned an inhibition in test [1] of 21%. In addition, the IC50 in test [2] and in test [3] was > 50 µM in each case.
As to `COc1cccc(-c2cn([C@H]3C[C@H](O)[C@@H](COP(=O)(O)O)O3)c(=O)[nH]c2=O)c1`, the inhibition in test [1] is 16%. For the same molecule, the IC50 in test [2] and in test [3] was > 50 µM throughout.
`CCCCCC(=O)NCC#Cc1cn([C@H]2C[C@H](O)[C@@H](COP(=O)(O)O)O2)c(=O)[nH]c1=O`: in test [1], the inhibition is 89.9%. The IC50 was 8.61 µM in test [2] and > 50 µM in test [3].
`CCCCNC(=O)CCCCC#Cc1cn([C@H]2C[C@H](O)[C@@H](COP(=O)(O)O)O2)c(=O)[nH]c1=O` registered an inhibition in test [1] of 74.6%. The IC50 was 8.03 µM in test [2] and > 50 µM in test [3].
The like results for `O=c1[nH]c(=O)n([C@H]2C[C@H](O)[C@@H](COP(=O)(O)O)O2)cc1F` were, in that order, 95.1%, 0.29 µM and 0.57 µM.
As to `CCCCCCCS(=O)(=O)NCC#Cc1cn([C@H]2C[C@H](O)[C@@H](COP(=O)(O)O)O2)c(=O)[nH]c1=O`, the inhibition in test [1] was found to be 84.7%. Further, the IC50 in test [2] is 6.93 µM; in test [3] it was > 50 µM.
In turn, `O=C(Cc1ccccc1)NCC#Cc1cn([C@H]2C[C@H](O)[C@@H](COP(=O)(O)O)O2)c(=O)[nH]c1=O` gave an inhibition in test [1] of 86.9%. Moreover, the IC50 in test [2] is 7.3 µM; in test [3], > 50 µM.
The matching figures for `CCCCCCCCCCC#Cc1cn([C@@H]2O[C@H](COP(=O)(O)O)[C@@H](O)[C@@H]2O)c(=O)[nH]c1=O`: 19%, > 50 µM and > 50 µM.
The like results for `CCCC(=O)NCC#Cc1cn([C@H]2C[C@H](O)[C@@H](COP(=O)(O)O)O2)c(=O)[nH]c1=O` were, in that order, 72%, 26.2 µM and > 50 µM.
The matching figures for `N#C/C=C/c1cn([C@H]2C[C@H](O)[C@@H](COP(=O)(O)O)O2)c(=O)[nH]c1=O`: 81.3%, 7.4 µM and > 50 µM.
In test [1], `CCCCCCCC(=O)NCC#Cc1cn([C@H]2C[C@H](O)[C@@H](COP(=O)(O)O)O2)c(=O)[nH]c1=O` yielded an inhibition of 92.8%. Further, the figures for the IC50 in test [2] and in test [3] were 0.91 µM and > 50 µM, respectively.
The like results for `O=c1[nH]c(=O)n([C@H]2C[C@H](O)[C@@H](COP(=O)(O)O)O2)cc1-c1ccc(F)cc1` were, in that order, 74%, 10 µM and > 50 µM.
The matching figures for `CCCCCCCCCCC#Cc1cn([C@H]2C[C@H](O)[C@@H](COP(=O)(O)O)O2)c(=O)[nH]c1=O`: 82.6%, 27.8 µM and > 50 µM.

The record behind these values is ChEMBL document CHEMBL1821613, “Synthesis and evaluation of 5-substituted 2'-deoxyuridine monophosphate analogues as inhibitors of flavin-dependent thymidylate synthase in Mycobacterium tuberculosis” (J Med Chem, 2011).
